Experimental data pooled from the literature.
Protocols differ between the studies behind these lines.
Target: Activated CDC42 kinase 1 (TNK2, Homo sapiens, UniProt Q07912)

| Compound | observed | technique | tested at | remaining binding [%] |
| --- | --- | --- | --- | --- |
| CS(=O)(=O)CCNCc1ccc(-c2ccc3ncnc(Nc4ccc(OCc5cccc(F)c5)c(Cl)c4)c3c2)o1 | cell-free assay | competition with immobilised ligand | 10 µM | 93 |
| O=C(NCC1CCOCC1)c1n[nH]cc1NC(=O)c1c(F)cccc1F | binding | competition with immobilised ligand | 1 µM | 98 |
| CCC(=O)N[C@H]1CC[C@@H](C(=O)N(C)c2ccc(-c3nc4ccccc4o3)cc2)C1 | cell-free assay | competition with immobilised ligand | 1 µM | 84 |
| CN(C)c1nccc(-c2cnn3ncccc23)n1 | binding | – | 1 µM | 100 |
| COC(=O)Nc1nc2cc(C(=O)c3ccccc3)ccc2[nH]1 | cell-free assay | competition with immobilised ligand | 0.1 µM | 100 |
| CCN1CCN(Cc2ccc(C(=O)Nc3ccc(C)c(Oc4ccc5c(c4)CC(=O)N5)c3)cc2C(F)(F)F)CC1 | binding | competition with immobilised ligand | 1 µM | 100 |
| CCS(=O)(=O)c1cc2cc(C[C@](O)(CC(C)(C)c3ccc(F)cc3C(N)=O)C(F)(F)F)[nH]c2cn1 | cell-free assay | competition with immobilised ligand | 1 µM | 100 |
| Nc1ncc2c(n1)-c1c([nH]c3ccc(C#CC4CC4)cc13)CCCC2 | binding | competition with immobilised ligand | 1 µM | 100 |
| CC1CCCN1c1nccc(-c2cnn3ncccc23)n1 (stereo not shown) | binding | – | 1 µM | 85 |
| CCN(CC)Cc1cc(Nc2ccnc3cc(Cl)ccc23)ccc1O | cell-free assay | competition with immobilised ligand | 0.1 µM | 89 |
| COc1ncc2cc3ccccc3nc2c1C#N | cell-free assay | competition with immobilised ligand | 5 µM | 95 |
| CNC(=O)c1cc(Oc2ccc(NC(=O)Nc3ccc(Cl)c(C(F)(F)F)c3)cc2)ccn1 | cell-free assay | competition with immobilised ligand | 10 µM | 89 |
| COc1cnc(Nc2cccc(S(N)(=O)=O)c2)nc1N1CCN(c2ccccc2)CC1 | binding | competition with immobilised ligand | 1 µM | 97 |
| c1cnn2ncc(-c3ccnc(N4CCC45COC5)n3)c2c1 | binding | – | 1 µM | 74 |
| Cc1c(-c2ccccc2)oc2c(C(=O)OCCN3CCCCC3)cccc2c1=O | cell-free assay | competition with immobilised ligand | 0.1 µM | 100 |
| C[C@H](c1ccc(F)cc1)N(Cc1cccc(C(=O)O)c1)C(=O)c1cnc2ccccc2c1 | cell-free assay | competition with immobilised ligand | 1 µM | 100 |

| Compound | observed | technique | tested at | remaining binding [%] |
| --- | --- | --- | --- | --- |
| Cc1nc(Nc2ncc(C(=O)Nc3c(C)cccc3Cl)s2)cc(N2CCN(CCO)CC2)n1 | cell-free assay | competition with immobilised ligand | 0.1 µM | 4 |
| CNCc1ccccc1-c1csc([C@@H](C)Nc2nc(C)nc3cc(OC)c(OC)cc23)c1 | cell-free assay | competition with immobilised ligand | 1 µM | 100 |
| CN1CC[C@H](c2c(O)cc(O)c3c(=O)cc(-c4ccccc4Cl)oc23)[C@H](O)C1 | cell-free assay | competition with immobilised ligand | 10 µM | 74 |
| CN(C)c1ncc(F)c(-c2cnn3ncccc23)n1 | binding | – | 1 µM | 77 |
| Cc1c(C(=O)O)cc(-c2ccc(C3CCNCC3)cc2)c2ccc(-c3ccc(C(F)(F)F)cc3)cc12 | binding | competition with immobilised ligand | 1 µM | 100 |
| COc1cc2ncnc(Nc3ccc(F)c(Cl)c3)c2cc1OCCCN1CCOCC1 | cell-free assay | competition with immobilised ligand | 10 µM | 77 |
| C[C@@H]1CCN(c2nccc(-c3cnn4ncccc34)n2)C1 | binding | – | 1 µM | 100 |
| CN([C@@H]1CCc2c(CC(=O)O)c3ccccc3n2C1)S(=O)(=O)c1ccc(F)cc1 | cell-free assay | competition with immobilised ligand | 1 µM | 100 |
| O=C(NCCCN1CCOCC1)c1ccc(Nc2ncc(Cl)c(-c3ccc(Cl)s3)n2)cc1 | binding | competition with immobilised ligand | 1 µM | 53 |
| c1ccc(N2CCN(Cc3nc4ccccc4[nH]3)CC2)nc1 | binding | competition with immobilised ligand | 1 µM | 100 |
| O=C(c1ccc(Nc2ncc(Cl)c(-c3cc4ccccc4s3)n2)cc1)N1CCC(N2CCCC2)CC1 | binding | competition with immobilised ligand | 1 µM | 54 |
| CN(C)c1nccc(-c2cnc3ncccn23)n1 | binding | – | 1 µM | 99 |
| COc1cc(-c2cn(C3CCc4c(F)cccc4N(CC(F)(F)F)C3=O)nn2)ccc1-n1cnc(C)c1 (stereo not shown) | cell-free assay | competition with immobilised ligand | 1 µM | 100 |
| O=C(c1ccc(Nc2ncc(Cl)c(-c3ccc(Cl)s3)n2)cc1)N1CCC(N2CCCC2)CC1 | binding | competition with immobilised ligand | 1 µM | 44 |
| N[C@@H]1CCN(c2nccc(-c3cnn4ncccc34)n2)C1 | binding | – | 1 µM | 100 |
